Measurements as given in ChEMBL document CHEMBL1154352, “Toll-like receptor 7 selective synthetic oligoribonucleotide agonists: synthesis and structure-activity relationship studies” (J Med Chem, 2009).
Active and inactive are the calls of the source. The calls are words filed in the database; no cut-off is given here.

Key:
[1] = molecular target: T1, Toll-like receptor 7 (Homo sapiens) (UniProt Q9NYK1); assay: Activation of human TLR7 expressed in HEK293XL assessed as fold induction of NF-kappaB activity at 50 ug/ml after 18 hrs by reporter gene assay relative to control
T1 sequence (whole entry): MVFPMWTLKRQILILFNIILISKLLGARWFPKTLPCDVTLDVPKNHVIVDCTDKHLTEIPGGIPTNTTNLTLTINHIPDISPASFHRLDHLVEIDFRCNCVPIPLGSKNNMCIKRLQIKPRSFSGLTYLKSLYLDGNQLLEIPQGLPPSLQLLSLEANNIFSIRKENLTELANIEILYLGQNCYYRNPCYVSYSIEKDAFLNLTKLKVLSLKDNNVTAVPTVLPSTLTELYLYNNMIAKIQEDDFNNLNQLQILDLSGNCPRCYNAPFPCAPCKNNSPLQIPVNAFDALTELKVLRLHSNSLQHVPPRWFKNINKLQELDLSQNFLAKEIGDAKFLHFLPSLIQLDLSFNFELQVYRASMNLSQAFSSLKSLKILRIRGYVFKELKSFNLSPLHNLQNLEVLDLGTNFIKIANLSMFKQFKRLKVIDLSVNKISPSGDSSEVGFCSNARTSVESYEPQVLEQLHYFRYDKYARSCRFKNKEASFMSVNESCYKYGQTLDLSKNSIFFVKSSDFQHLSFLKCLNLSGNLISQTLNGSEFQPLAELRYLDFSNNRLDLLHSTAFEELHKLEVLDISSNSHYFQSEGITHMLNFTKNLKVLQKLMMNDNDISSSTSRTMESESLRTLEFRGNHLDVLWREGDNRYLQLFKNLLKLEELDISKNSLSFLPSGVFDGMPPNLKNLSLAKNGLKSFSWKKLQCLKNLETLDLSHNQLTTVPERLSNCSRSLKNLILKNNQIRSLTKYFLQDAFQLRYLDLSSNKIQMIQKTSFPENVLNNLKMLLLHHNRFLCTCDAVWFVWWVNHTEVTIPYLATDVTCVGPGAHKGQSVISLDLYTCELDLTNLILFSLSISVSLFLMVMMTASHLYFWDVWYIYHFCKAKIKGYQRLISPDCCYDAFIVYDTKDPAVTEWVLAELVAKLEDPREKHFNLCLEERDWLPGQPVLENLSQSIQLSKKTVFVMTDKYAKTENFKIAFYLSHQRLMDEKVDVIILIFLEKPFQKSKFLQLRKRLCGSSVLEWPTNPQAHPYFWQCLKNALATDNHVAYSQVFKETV
Summary of the method: (§1)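 HEK293 cells stably expressing human TLR7 or TLR8, transiently transfected with SEAP reporter plasmid; medium replaced, SIMRA compounds added, 18 h incubation. Supernatant SEAP measured by QuantiBlue; expressed as fold increase in NF-κB activity over PBS control. Tabulated data at 50 μg/mL, representative of three independent experiments.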

[2] = molecular target: T2, Toll-like receptor 8 (Homo sapiens) (UniProt Q9NR97); assay: Activation of human TLR8 expressed in HEK293XL assessed as fold induction of NF-kappaB activity at 50 ug/ml after 18 hrs by reporter gene assay relative to control; summary of the method: as §1
T2 sequence (whole entry): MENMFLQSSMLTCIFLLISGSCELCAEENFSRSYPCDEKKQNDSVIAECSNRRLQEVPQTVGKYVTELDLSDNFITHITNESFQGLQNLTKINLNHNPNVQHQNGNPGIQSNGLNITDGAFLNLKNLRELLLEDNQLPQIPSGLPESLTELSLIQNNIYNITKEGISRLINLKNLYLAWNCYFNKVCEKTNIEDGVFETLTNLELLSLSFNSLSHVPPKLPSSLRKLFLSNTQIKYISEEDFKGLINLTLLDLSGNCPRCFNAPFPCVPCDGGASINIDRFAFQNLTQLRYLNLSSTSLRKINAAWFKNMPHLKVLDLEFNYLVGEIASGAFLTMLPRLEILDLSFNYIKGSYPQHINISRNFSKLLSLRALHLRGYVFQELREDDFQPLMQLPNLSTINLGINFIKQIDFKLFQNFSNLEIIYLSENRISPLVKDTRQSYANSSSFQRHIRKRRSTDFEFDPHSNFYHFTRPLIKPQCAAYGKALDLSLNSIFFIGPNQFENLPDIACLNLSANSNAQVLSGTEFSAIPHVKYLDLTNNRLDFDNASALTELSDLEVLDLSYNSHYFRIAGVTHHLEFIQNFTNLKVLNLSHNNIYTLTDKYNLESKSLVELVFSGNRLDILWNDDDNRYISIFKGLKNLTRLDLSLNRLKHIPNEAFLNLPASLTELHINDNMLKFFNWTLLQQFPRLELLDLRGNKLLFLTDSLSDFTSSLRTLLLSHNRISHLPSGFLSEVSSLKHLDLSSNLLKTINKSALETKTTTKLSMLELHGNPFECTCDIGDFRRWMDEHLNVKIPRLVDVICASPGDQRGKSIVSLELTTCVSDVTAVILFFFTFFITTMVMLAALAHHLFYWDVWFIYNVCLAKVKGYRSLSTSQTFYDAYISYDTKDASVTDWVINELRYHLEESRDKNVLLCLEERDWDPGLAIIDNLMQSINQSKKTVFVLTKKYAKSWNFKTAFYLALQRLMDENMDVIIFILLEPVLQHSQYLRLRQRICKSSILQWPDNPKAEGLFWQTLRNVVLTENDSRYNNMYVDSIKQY

[3] = molecular target: Toll-like receptor 3 (Homo sapiens) (UniProt O15455); assay: Activation of human TLR3 expressed in HEK293 assessed as induction of NF-kappaB activity reporter gene assay; format: cell-based
Toll-like receptor 3 (Homo sapiens), sequence (O15455 whole entry): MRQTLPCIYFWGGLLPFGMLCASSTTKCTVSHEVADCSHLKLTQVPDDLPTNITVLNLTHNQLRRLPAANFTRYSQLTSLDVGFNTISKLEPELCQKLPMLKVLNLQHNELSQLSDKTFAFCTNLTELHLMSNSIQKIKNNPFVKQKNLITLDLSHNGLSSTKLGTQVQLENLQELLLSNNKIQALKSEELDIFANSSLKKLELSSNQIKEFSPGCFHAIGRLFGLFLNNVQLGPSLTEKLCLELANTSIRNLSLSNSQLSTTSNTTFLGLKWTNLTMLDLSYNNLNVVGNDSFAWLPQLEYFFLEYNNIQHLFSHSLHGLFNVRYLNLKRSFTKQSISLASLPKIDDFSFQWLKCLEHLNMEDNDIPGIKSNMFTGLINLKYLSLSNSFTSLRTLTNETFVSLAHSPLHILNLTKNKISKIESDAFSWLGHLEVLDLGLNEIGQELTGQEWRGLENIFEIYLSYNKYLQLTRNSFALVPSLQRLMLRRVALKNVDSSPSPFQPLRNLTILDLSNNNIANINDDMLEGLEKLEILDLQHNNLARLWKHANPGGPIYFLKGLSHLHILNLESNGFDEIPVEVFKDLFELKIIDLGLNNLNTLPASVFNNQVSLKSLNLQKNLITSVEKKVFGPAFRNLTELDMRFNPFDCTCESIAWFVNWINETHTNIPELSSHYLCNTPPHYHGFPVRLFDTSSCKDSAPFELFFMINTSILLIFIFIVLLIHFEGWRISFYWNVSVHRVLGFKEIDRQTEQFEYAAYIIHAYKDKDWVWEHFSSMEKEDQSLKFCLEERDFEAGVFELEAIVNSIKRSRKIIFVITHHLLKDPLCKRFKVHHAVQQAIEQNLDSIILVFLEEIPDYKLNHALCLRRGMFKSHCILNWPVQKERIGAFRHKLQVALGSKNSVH

Splenocyte = assay: Immunomodulatory activity in C57BL/6 mouse splenocytes bearing TLR7 receptor assessed as IL12 release at 100 ug/ml after 24 hrs by ELISA; format: functional, cell-based
Summary of the method: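 C57BL/6 splenocytes in RPMI 1640 with 10% FBS, penicillin/streptomycin, 2 mM L-glutamine, plated at 5 × 10^6 cells/mL; compounds in PBS added, 37 °C for 24 h. Supernatant IL-12 and IL-6 by ELISA; representative of three independent experiments.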

| Structure (SMILES) | fold change (FC) [1] | fold change (FC) [2] | Activity [3] | Activity (Splenocyte) |
| --- | --- | --- | --- | --- |
| Nc1ccn([C@@H]2O[C@H](COP(=O)(S)O[C@H]3[C@@H](O)[C@H](n4cnc5c(N)ncnc54)O[C@@H]3CO)[C@@H](OP(=O)(S)OC[C@H]3O[C@@H](n4ccc(=O)[nH]c4=O)[C@H](O)[C@@H]3OP(=O)(S)OC[C@H]3O[C@@H](n4ccc(=O)[nH]c4=O)[C@H](O)[C@@H]3OP(=O)(S)OC[C@H]3O[C@@H](n4ccc5c(=O)[nH]c(N)nc54)[C@H](O)[C@@H]3OP(=O)(S)OC[C@H]3O[C@@H](n4cnc5c(N)ncnc54)[C@H](O)[C@@H]3OP(=O)(S)OC[C@H]3O[C@@H](n4ccc(N)nc4=O)[C@H](O)[C@@H]3OP(=O)(S)OC[C@H]3O[C@@H](n4ccc(=O)[nH]c4=O)[C@H](O)[C@@H]3OP(=O)(S)OC[C@H]3O[C@@H](n4ccc(=O)[nH]c4=O)[C@H](O)[C@@H]3OP(=O)(S)OC[C@H]3O[C@@H](n4ccc5c(=O)[nH]c(N)nc54)[C@H](O)[C@@H]3OP(=O)(S)OC[C@H]3O[C@@H](n4cnc5c(N)ncnc54)[C@H](O)[C@@H]3OP(=O)(S)OCC(O)COP(=O)(S)O[C@H]3[C@@H](O)[C@H](n4cnc5c(N)ncnc54)O[C@@H]3COP(=O)(S)O[C@H]3[C@@H](O)[C@H](n4ccc5c(=O)[nH]c(N)nc54)O[C@@H]3COP(=O)(S)O[C@H]3[C@@H](O)[C@H](n4ccc(=O)[nH]c4=O)O[C@@H]3COP(=O)(S)O[C@H]3[C@@H](O)[C@H](n4ccc(=O)[nH]c4=O)O[C@@H]3COP(=O)(S)O[C@H]3[C@@H](O)[C@H](n4ccc(N)nc4=O)O[C@@H]3COP(=O)(S)O[C@H]3[C@@H](O)[C@H](n4cnc5c(N)ncnc54)O[C@@H]3COP(=O)(S)O[C@H]3[C@@H](O)[C@H](n4ccc5c(=O)[nH]c(N)nc54)O[C@@H]3COP(=O)(S)O[C@H]3[C@@H](O)[C@H](n4ccc(=O)[nH]c4=O)O[C@@H]3COP(=O)(S)O[C@H]3[C@@H](O)[C@H](n4ccc(=O)[nH]c4=O)O[C@@H]3COP(=O)(S)O[C@H]3[C@@H](O)[C@H](n4ccc(N)nc4=O)O[C@@H]3COP(=O)(S)O[C@H]3[C@@H](O)[C@H](n4cnc5c(N)ncnc54)O[C@@H]3CO)[C@H]2O)c(=O)n1 (some centres not stated) | 9.1 | 1.4 | inactive | Active |
| Nc1ccn([C@@H]2O[C@H](COP(=O)(S)O[C@H]3[C@@H](O)[C@H](n4ccc5c(=O)[nH]c(N)nc54)O[C@@H]3COP(=O)(S)O[C@H]3[C@@H](O)[C@H](n4cnc5c(N)ncnc54)O[C@@H]3COP(=O)(S)O[C@H]3[C@@H](O)[C@H](n4cnc5c(N)ncnc54)O[C@@H]3COP(=O)(S)O[C@H]3[C@@H](O)[C@H](n4ccc5c(=O)[nH]c(N)nc54)O[C@@H]3COP(=O)(S)O[C@H]3[C@@H](O)[C@H](n4ccc(=O)[nH]c4=O)O[C@@H]3COP(=O)(S)O[C@H]3[C@@H](O)[C@H](n4ccc(=O)[nH]c4=O)O[C@@H]3COP(=O)(S)O[C@H]3[C@@H](O)[C@H](n4cnc5c(N)ncnc54)O[C@@H]3COP(=O)(S)O[C@H]3[C@@H](O)[C@H](n4cnc5c(N)ncnc54)O[C@@H]3CO)[C@@H](OP(=O)(S)OC[C@H]3O[C@@H](n4ccc(=O)[nH]c4=O)[C@H](O)[C@@H]3OP(=O)(S)OC[C@H]3O[C@@H](n4ccc5c(=O)[nH]c(N)nc54)[C@H](O)[C@@H]3OP(=O)(S)OCC(O)COP(=O)(S)O[C@H]3[C@@H](O)[C@H](n4ccc5c(=O)[nH]c(N)nc54)O[C@@H]3COP(=O)(S)O[C@H]3[C@@H](O)[C@H](n4ccc(=O)[nH]c4=O)O[C@@H]3COP(=O)(S)O[C@H]3[C@@H](O)[C@H](n4ccc(N)nc4=O)O[C@@H]3COP(=O)(S)O[C@H]3[C@@H](O)[C@H](n4ccc5c(=O)[nH]c(N)nc54)O[C@@H]3COP(=O)(S)O[C@H]3[C@@H](O)[C@H](n4cnc5c(N)ncnc54)O[C@@H]3COP(=O)(S)O[C@H]3[C@@H](O)[C@H](n4cnc5c(N)ncnc54)O[C@@H]3COP(=O)(S)O[C@H]3[C@@H](O)[C@H](n4ccc5c(=O)[nH]c(N)nc54)O[C@@H]3COP(=O)(S)O[C@H]3[C@@H](O)[C@H](n4ccc(=O)[nH]c4=O)O[C@@H]3COP(=O)(S)O[C@H]3[C@@H](O)[C@H](n4ccc(=O)[nH]c4=O)O[C@@H]3COP(=O)(S)O[C@H]3[C@@H](O)[C@H](n4cnc5c(N)ncnc54)O[C@@H]3COP(=O)(S)O[C@H]3[C@@H](O)[C@H](n4cnc5c(N)ncnc54)O[C@@H]3CO)[C@H]2O)c(=O)n1 (some centres not stated) | 13.7 | 0.7 | inactive | Active |
| Nc1ccn([C@@H]2O[C@H](COP(=O)(S)O[C@H]3[C@@H](O)[C@H](n4ccc(N)nc4=O)O[C@@H]3COP(=O)(S)O[C@H]3[C@@H](O)[C@H](n4cnc5c(N)ncnc54)O[C@@H]3COP(=O)(S)O[C@H]3[C@@H](O)[C@H](n4ccc5c(=O)[nH]c(N)nc54)O[C@@H]3COP(=O)(S)O[C@H]3[C@@H](O)[C@H](n4ccc(=O)[nH]c4=O)O[C@@H]3COP(=O)(S)O[C@H]3[C@@H](O)[C@H](n4ccc(=O)[nH]c4=O)O[C@@H]3COP(=O)(S)O[C@H]3[C@@H](O)[C@H](n4ccc(N)nc4=O)O[C@@H]3COP(=O)(S)O[C@H]3[C@@H](O)[C@H](n4cnc5c(N)ncnc54)O[C@@H]3CO)[C@@H](OP(=O)(S)OC[C@H]3O[C@@H](n4ccc(=O)[nH]c4=O)[C@H](O)[C@@H]3OP(=O)(S)OC[C@H]3O[C@@H](n4ccc(=O)[nH]c4=O)[C@H](O)[C@@H]3OP(=O)(S)OC[C@H]3O[C@@H](n4ccc(=O)[nH]c4=O)[C@H](O)[C@@H]3OP(=O)(S)OCC(O)COP(=O)(S)O[C@H]3[C@@H](O)[C@H](n4ccc(=O)[nH]c4=O)O[C@@H]3COP(=O)(S)O[C@H]3[C@@H](O)[C@H](n4ccc(=O)[nH]c4=O)O[C@@H]3COP(=O)(S)O[C@H]3[C@@H](O)[C@H](n4ccc(=O)[nH]c4=O)O[C@@H]3COP(=O)(S)O[C@H]3[C@@H](O)[C@H](n4ccc(N)nc4=O)O[C@@H]3COP(=O)(S)O[C@H]3[C@@H](O)[C@H](n4ccc(N)nc4=O)O[C@@H]3COP(=O)(S)O[C@H]3[C@@H](O)[C@H](n4cnc5c(N)ncnc54)O[C@@H]3COP(=O)(S)O[C@H]3[C@@H](O)[C@H](n4ccc5c(=O)[nH]c(N)nc54)O[C@@H]3COP(=O)(S)O[C@H]3[C@@H](O)[C@H](n4ccc(=O)[nH]c4=O)O[C@@H]3COP(=O)(S)O[C@H]3[C@@H](O)[C@H](n4ccc(=O)[nH]c4=O)O[C@@H]3COP(=O)(S)O[C@H]3[C@@H](O)[C@H](n4ccc(N)nc4=O)O[C@@H]3COP(=O)(S)O[C@H]3[C@@H](O)[C@H](n4cnc5c(N)ncnc54)O[C@@H]3CO)[C@H]2O)c(=O)n1 (some centres not stated) | 23.3 | 1.8 | inactive | Active |
